Results: article PMC5741288 (Pain Reports, 2016)
Marks after values point to notes of the source that are not given here.

Assay: Treatment-emergent adverse events, tolerability
Assay type: in vivo, healthy men
Summary of the method: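 Healthy men received single oral tablet doses (part 1: 1–225 mg; part 2: 10, 50 mg) or placebo under double-blind randomisation. Treatment-emergent adverse events were recorded along with clinical laboratory tests, ECG, oral temperature, vital signs and physical examinations, through follow-up.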

## CC(C)(O)c1ccccc1-c1ccc2[nH]c(/C=C/c3ccc(C(F)(F)F)cc3)nc2c1 [JNJ-39439335, trans-2-(2-{2-[2-(4-Trifluoromethyl-phenyl)-vinyl]-1H-benzimidazol-5-yl}-phenyl)-propan-2-ol]
Part 1, 30 mg (N = 5)
  TEAE Burning sensation: 0 n (%)
  TEAE Chills: 0 n (%)
  TEAE Dizziness: 1 (20) n (%)
  TEAE Dizziness postural: 0 n (%)
  TEAE Dysgeusia: 1 (20) n (%)
  TEAE Fatigue: 0 n (%)
  TEAE Feeling cold: 5 (100) n (%)
  TEAE Feeling hot: 4 (80) n (%)
  TEAE Headache: 0 n (%)
  TEAE Hematoma: 0 n (%)
  TEAE Hyperhidrosis: 0 n (%)
  TEAE Hypoesthesia: 0 n (%)
  TEAE Hypogeusia: 0 n (%)
  TEAE Nausea: 0 n (%)
  TEAE Orthostatic hypotension: 1 (20) n (%)
  TEAE Paresthesia: 0 n (%)
  TEAE Pruritus: 0 n (%)
  TEAE Pyrexia: 3 (60) n (%)
  TEAE Rhinitis: 0 n (%)
  TEAE Thermal burn: 1 (20) n (%)
  TEAE Thermohypoesthesia: 3 (60) n (%)
  Total no. participants with AEs: 5 (100) n (%)
Part 1, 60 mg (N = 6)
  TEAE Agusia: 0 n (%)
  TEAE Back pain: 0 n (%)
  TEAE Burning sensation: 0 n (%)
  TEAE Chills: 0 n (%)
  TEAE Dizziness: 0 n (%)
  TEAE Dizziness postural: 0 n (%)
  TEAE Dysgeusia: 1 (17) n (%)
  TEAE Fatigue: 0 n (%)
  TEAE Feeling cold: 4 (67) n (%)
  TEAE Feeling hot: 1 (17) n (%)
  TEAE Headache: 0 n (%)
  TEAE Hematoma: 0 n (%)
  TEAE Hyperhidrosis: 0 n (%)
  TEAE Hypoesthesia: 1 (17) n (%)
  TEAE Hypogeusia: 0 n (%)
  TEAE Nausea: 1 (17) n (%)
  TEAE Paresthesia: 0 n (%)
  TEAE Pruritus: 0 n (%)
  TEAE Pyrexia: 4 (67) n (%)
  TEAE Rhinitis: 0 n (%)
  TEAE Thermal burn: 0 n (%)
  TEAE Thermohypoesthesia: 1 (17) n (%)
  Total no. participants with AEs: 6 (100) n (%)
Part 1, 120 mg (N = 6)
  TEAE Agusia: 0 n (%)
  TEAE Back pain: 0 n (%)
  TEAE Burning sensation: 0 n (%)
  TEAE Chills: 1 (17) n (%)
  TEAE Dizziness: 1 (17) n (%)
  TEAE Dizziness postural: 1 (17) n (%)
  TEAE Dysgeusia: 0 n (%)
  TEAE Fatigue: 1 (17) n (%)
  TEAE Feeling cold: 1 (17) n (%)
  TEAE Feeling hot: 1 (17) n (%)
  TEAE Headache: 1 (17) n (%)
  TEAE Hematoma: 1 (17) n (%)
  TEAE Hyperhidrosis: 0 n (%)
  TEAE Hypoesthesia: 1 (17) n (%)
  TEAE Hypogeusia: 0 n (%)
  TEAE Nausea: 1 (17) n (%)
  TEAE Orthostatic hypotension: 0^a n (%)
  TEAE Paresthesia: 0 n (%)
  TEAE Pruritus: 1 (17) n (%)
  TEAE Pyrexia: 4 (67) n (%)
  TEAE Rhinitis: 0 n (%)
  TEAE Thermal burn: 0 n (%)
  TEAE Thermohypoesthesia: 4 (67) n (%)
  Total no. participants with AEs: 6 (100) n (%)
Part 1, 225 mg (N = 6)
  TEAE Agusia: 2 (33) n (%)
  TEAE Back pain: 0 n (%)
  TEAE Burning sensation: 5 (83) n (%)
  TEAE Chills: 1 (17) n (%)
  TEAE Dizziness: 1 (17) n (%)
  TEAE Dizziness postural: 0 n (%)
  TEAE Dysgeusia: 0 n (%)
  TEAE Fatigue: 0 n (%)
  TEAE Feeling cold: 2 (33) n (%)
  TEAE Feeling hot: 5 (83) n (%)
  TEAE Headache: 2 (33) n (%)
  TEAE Hematoma: 0 n (%)
  TEAE Hyperhidrosis: 1 (17) n (%)
  TEAE Hypoesthesia: 0 n (%)
  TEAE Hypogeusia: 0 n (%)
  TEAE Nausea: 0 n (%)
  TEAE Orthostatic hypotension: 1 (17) n (%)
  TEAE Paresthesia: 3 (50) n (%)
  TEAE Pruritus: 1 (17) n (%)
  TEAE Pyrexia: 3 (50) n (%)
  TEAE Rhinitis: 0 n (%)
  TEAE Thermal burn: 3 (50) n (%)
  TEAE Thermohypoesthesia: 5 (83) n (%)
  Total no. participants with AEs: 6 (100) n (%)
Part 1, 225-mg dose group
  Participants with burning feeling (not physical burn): 5 participants
Part 1, of 59 participants receiving JNJ-39439335
  Participants reporting at least 1 TEAE: 50 (85%) n (%)
Part 1, of the 89 participants who received JNJ-39439335 or placebo
  Participants with minor or first-degree burns: 4 participants
Part 1, participants receiving JNJ-39439335
  Thermohypoesthesia, participants: 23 (39%) n (%)
Part 2
  Thermohypoesthesia, participants: 70%
Part 2, 10 mg (N = 19)
  TEAE Disturbance in attention: 1 (5) n (%)
  TEAE Dizziness: 0 n (%)
  TEAE Dizziness postural: 0 n (%)
  TEAE Dysgeusia: 4 (21) n (%)
  TEAE Feeling cold: 9 (47) n (%)
  TEAE Feeling hot: 6 (32) n (%)
  TEAE Headache: 3 (16) n (%)
  TEAE Hyperhidrosis: 2 (11) n (%)
  TEAE Oropharyngeal pain: 1 (5) n (%)
  TEAE Paresthesia: 7 (37) n (%)
  TEAE Pyrexia: 8 (42) n (%)
  TEAE Thermal burn: 0 n (%)
  TEAE Thermohypoesthesia: 9 (47) n (%)
  Total no. participants with AEs: 17 (89) n (%)
Part 2, 50 mg (N = 20)
  TEAE Disturbance in attention: 2 (10) n (%)
  TEAE Dizziness: 2 (10) n (%)
  TEAE Dizziness postural: 1 (5) n (%)
  TEAE Dysgeusia: 5 (25) n (%)
  TEAE Feeling cold: 9 (45) n (%)
  TEAE Feeling hot: 8 (40) n (%)
  TEAE Headache: 3 (15) n (%)
  TEAE Hyperhidrosis: 2 (10) n (%)
  TEAE Oropharyngeal pain: 1 (5) n (%)
  TEAE Paresthesia: 9 (45) n (%)
  TEAE Pyrexia: 11 (55) n (%)
  TEAE Thermal burn: 2 (10) n (%)
  TEAE Thermohypoesthesia: 12 (60) n (%)
  Total no. participants with AEs: 19 (95) n (%)
Part 2, 50-mg dose
  Participants with minor burns of the mouth: 2 participants
Part 2, Total (N = 20)
  TEAE Disturbance in attention: 2 (10) n (%)
  TEAE Dizziness: 2 (10) n (%)
  TEAE Dizziness postural: 2 (10) n (%)
  TEAE Dysgeusia: 7 (35) n (%)
  TEAE Feeling cold: 13 (65) n (%)
  TEAE Feeling hot: 11 (55) n (%)
  TEAE Headache: 5 (25) n (%)
  TEAE Hyperhidrosis: 4 (20) n (%)
  TEAE Oropharyngeal pain: 2 (10) n (%)
  TEAE Paresthesia: 11 (55) n (%)
  TEAE Pyrexia: 12 (60) n (%)
  TEAE Thermal burn: 2 (10) n (%)
  TEAE Thermohypoesthesia: 14 (70) n (%)
  Total no. participants with AEs: 20 (100) n (%)
Parts 1 and 2
  Severe adverse events / withdrawals because of an adverse event: no severe adverse events reported
Single oral doses up to 225 mg
  Tolerability: well tolerated
